{"source": "ChEMBL document CHEMBL1144404", "about": "“Aminoimidazolylmethyluracil analogues as potent inhibitors of thymidine phosphorylase and their bioreductive nitroimidazolyl prodrugs” (J Med Chem, 2005)", "key": {"Thymidine phosphorylase [1]": {"target": "T1, Thymidine phosphorylase (Homo sapiens, UniProt P19971)", "T1 sequence (P19971 whole entry)": "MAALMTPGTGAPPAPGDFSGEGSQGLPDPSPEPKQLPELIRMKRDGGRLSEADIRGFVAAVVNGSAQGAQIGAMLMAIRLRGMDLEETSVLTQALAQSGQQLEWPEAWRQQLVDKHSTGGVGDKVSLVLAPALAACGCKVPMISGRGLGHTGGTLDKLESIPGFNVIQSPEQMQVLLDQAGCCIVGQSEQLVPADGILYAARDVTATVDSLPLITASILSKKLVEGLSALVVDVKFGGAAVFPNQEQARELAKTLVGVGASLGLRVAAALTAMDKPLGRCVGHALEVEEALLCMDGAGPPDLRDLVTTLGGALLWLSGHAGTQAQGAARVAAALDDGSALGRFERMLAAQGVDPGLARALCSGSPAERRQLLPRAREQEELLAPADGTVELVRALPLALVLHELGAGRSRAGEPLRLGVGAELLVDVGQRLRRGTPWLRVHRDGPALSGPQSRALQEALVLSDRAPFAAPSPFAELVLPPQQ", "test": "Inhibitory concentration against human thymidine phosphorylase"}, "Thymidine phosphorylase [2]": {"target": "Thymidine phosphorylase (Escherichia coli K-12, UniProt P07650)", "sequence (P07650 whole entry)": "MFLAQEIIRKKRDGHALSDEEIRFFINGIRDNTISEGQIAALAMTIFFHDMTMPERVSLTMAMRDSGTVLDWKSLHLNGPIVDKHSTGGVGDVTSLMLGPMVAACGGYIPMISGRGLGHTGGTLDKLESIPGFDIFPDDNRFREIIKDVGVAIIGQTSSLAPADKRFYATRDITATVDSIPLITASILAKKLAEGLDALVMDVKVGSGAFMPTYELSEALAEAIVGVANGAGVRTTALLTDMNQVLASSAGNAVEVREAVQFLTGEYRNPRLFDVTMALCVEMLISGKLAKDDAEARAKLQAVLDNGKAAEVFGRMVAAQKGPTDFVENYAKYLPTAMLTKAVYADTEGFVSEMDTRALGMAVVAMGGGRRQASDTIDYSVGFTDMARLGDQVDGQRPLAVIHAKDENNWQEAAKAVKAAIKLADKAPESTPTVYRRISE", "test": "Inhibitory concentration against thymidine phosphorylase of Escherichia coli"}, "[3]": {"test": "Half-life was measured in mice after oral administration of 20 mg/kg", "assay_type": "ADME, organism-based", "design": "dose 20 mg/kg, route oral", "conditions": "mouse, in vivo; call rule not given here", "outline": "(§1)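 Mice given a single dose by ip (10 mg/kg), oral (20 mg/kg) or iv (2 mg/kg) route. Blood sampled over 24 h after dosing; plasma analysed for parent compound. PK parameters (Cmax, Tmax, AUC, T1/2, F, C0, Cl, Vdss) derived from plasma concentration-time profiles.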"}, "[4]": {"test": "Bioavailability in mouse (dose 2 mg/kg i.v.)", "assay_type": "ADME, organism-based", "conditions": "in vivo, iv", "outline": "as §1"}, "[5]": {"test": "Maximum time to attain Cmax in mice after oral administration of 20 mg/kg", "assay_type": "ADME, organism-based", "design": "dose 20 mg/kg, route oral", "conditions": "mouse, in vivo", "outline": "as §1"}, "[6]": {"test": "Half-life was measured in mice after intraperitoneal administration of 10 mg/kg", "assay_type": "ADME, organism-based", "design": "dose 10 mg/kg, route intraperitoneal", "conditions": "mouse, in vivo, ip", "outline": "as §1"}, "[7]": {"test": "Bioavailability in mouse (dose 10 mg/kg i.p.)", "assay_type": "ADME, organism-based", "conditions": "in vivo, ip", "outline": "as §1"}, "[8]": {"test": "Area under concentration-time curve for the compound was measured in mice after intraperitoneal administration of 10 mg/kg", "assay_type": "ADME, organism-based", "design": "dose 10 mg/kg, route intraperitoneal", "conditions": "mouse, in vivo, ip", "outline": "as §1"}, "[9]": {"test": "Maximum plasma concentration in mice after oral administration of 20 mg/kg", "assay_type": "ADME, organism-based", "design": "dose 20 mg/kg, route oral", "conditions": "mouse", "outline": "as §1"}, "[10]": {"test": "Area under concentration-time curve for the compound was measured in mice after intravenous administration of 2 mg/kg", "assay_type": "ADME, organism-based", "design": "dose 2 mg/kg, route intravenous", "conditions": "mouse, in vivo", "outline": "as §1"}, "[11]": {"test": "Area under concentration-time curve for the compound was measured in mice after oral administration of 20 mg/kg", "assay_type": "ADME, organism-based", "design": "dose 20 mg/kg, route oral", "conditions": "mouse, in vivo", "outline": "as §1"}, "[12]": {"test": "Clearance at time 0 was measured in mice after intravenous administration of 2 mg/kg", "assay_type": "ADME, organism-based", "design": "dose 2 mg/kg, route intravenous", "conditions": "mouse, in vivo", "outline": "as §1"}, "[13]": {"test": "Half-life was measured in mice after intravenous administration of 2 mg/kg", "assay_type": "ADME, organism-based", "design": "dose 2 mg/kg, route intravenous", "conditions": "mouse, in vivo", "outline": "as §1"}, "[14]": {"test": "Concentration at time 0 was measured in mice after intravenous administration of 2 mg/kg", "assay_type": "ADME, organism-based", "design": "dose 2 mg/kg, route intravenous", "conditions": "mouse, in vivo", "outline": "as §1"}, "[15]": {"test": "Maximum concentration was measured in mice after intraperitoneal administration of 10 mg/kg", "assay_type": "ADME, organism-based", "design": "dose 10 mg/kg, route intraperitoneal", "conditions": "mouse, in vivo, ip", "outline": "as §1"}, "[16]": {"test": "Steady state volume of distribution was measured in mice after intravenous administration of 2 mg/kg", "assay_type": "ADME, organism-based", "design": "dose 2 mg/kg, route intravenous", "conditions": "mouse, in vivo, read-out: Vdss", "outline": "as §1"}, "[17]": {"test": "Bioavailability in mouse (dose 20 mg/kg p.o.)", "assay_type": "ADME, organism-based", "conditions": "in vivo, po", "outline": "as §1"}, "[18]": {"test": "Maximum time to attain Cmax in mice after intraperitoneal administration of 10 mg/kg", "assay_type": "ADME, organism-based", "design": "dose 10 mg/kg, route intraperitoneal", "conditions": "mouse, in vivo, ip", "outline": "as §1"}, "[19]": {"test": "Maximum plasma concentration in mice after intraperitoneal administration of 10 mg/kg", "assay_type": "ADME, organism-based", "design": "dose 10 mg/kg, route intraperitoneal", "conditions": "mouse, ip", "outline": "as §1"}}}
{"smiles": "O=c1[nH]c(Cn2cnc([N+](=O)[O-])c2)c(Cl)c(=O)[nH]1", "values": [{"measurement": "IC50", "setting": "Thymidine phosphorylase [1]", "result": 200, "unit": "µM"}, {"measurement": "IC50", "setting": "Thymidine phosphorylase [2]", "result": 7, "unit": "µM"}]}
{"smiles": "Nc1c[n+](Cc2nc(O)nc(O)c2Br)c[nH]1", "values": [{"measurement": "IC50", "setting": "Thymidine phosphorylase [2]", "result": 6.5, "unit": "µM"}]}
{"smiles": "Nc1c[n+](Cc2nc(O)nc(O)c2Cl)c[nH]1", "values": [{"measurement": "IC50", "setting": "Thymidine phosphorylase [2]", "result": 7.3, "unit": "µM"}]}
{"smiles": "O=c1[nH]c(Cn2cnc([N+](=O)[O-])c2)c(Br)c(=O)[nH]1", "values": [{"measurement": "IC50", "setting": "Thymidine phosphorylase [1]", "result": 181, "unit": "µM"}, {"measurement": "IC50", "setting": "Thymidine phosphorylase [2]", "result": 6.6, "unit": "µM"}]}
{"smiles": "Cl.N=C1CCCN1Cc1[nH]c(=O)[nH]c(=O)c1Cl", "note": "[TIPIRACIL HYDROCHLORIDE]", "values": [{"measurement": "half-life", "setting": "[3]", "result": 102, "unit": "min"}, {"measurement": "F", "setting": "[4]", "result": "Not Active"}, {"measurement": "Tmax", "setting": "[5]", "result": 60, "unit": "min"}, {"measurement": "half-life", "setting": "[6]", "result": 48, "unit": "min"}, {"measurement": "bioavailability", "setting": "[7]", "result": "> 100", "unit": "%"}, {"measurement": "AUC", "setting": "[8]", "result": 1.658, "unit": "µg/h/mL"}, {"measurement": "Cmax", "setting": "[9]", "result": 391, "unit": "ng/mL"}, {"measurement": "AUC", "setting": "[10]", "result": 0.19, "unit": "µg/h/mL"}, {"measurement": "AUC", "setting": "[11]", "result": 0.99, "unit": "µg/h/mL"}, {"measurement": "clearance", "setting": "[12]", "result": "> 72", "unit": "mL/min/kg"}, {"measurement": "half-life", "setting": "[13]", "result": 6, "unit": "min"}, {"measurement": "C0", "setting": "[14]", "result": 942, "unit": "ng/mL"}, {"measurement": "Cmax", "setting": "[15]", "result": 4450, "unit": "ng/mL"}, {"measurement": "Vd", "setting": "[16]", "result": 2.1, "unit": "L/kg"}, {"measurement": "bioavailability", "setting": "[17]", "result": 52, "unit": "%"}, {"measurement": "Tmax", "setting": "[18]", "result": 4.98, "unit": "min"}]}
{"smiles": "Nc1[nH]cc[n+]1Cc1[nH]c(=O)[nH]c(=O)c1Br", "values": [{"measurement": "half-life", "setting": "[3]", "result": 132, "unit": "min"}, {"measurement": "F", "setting": "[4]", "result": "Not Active"}, {"measurement": "Tmax", "setting": "[5]", "result": 60, "unit": "min"}, {"measurement": "half-life", "setting": "[6]", "result": 60, "unit": "min"}, {"measurement": "Cmax", "setting": "[19]", "result": 5080, "unit": "ng/mL"}, {"measurement": "bioavailability", "setting": "[7]", "result": 103, "unit": "%"}, {"measurement": "AUC", "setting": "[8]", "result": 1.505, "unit": "µg/h/mL"}, {"measurement": "Cmax", "setting": "[9]", "result": 350, "unit": "ng/mL"}, {"measurement": "AUC", "setting": "[10]", "result": 0.292, "unit": "µg/h/mL"}, {"measurement": "AUC", "setting": "[11]", "result": 0.968, "unit": "µg/h/mL"}, {"measurement": "clearance", "setting": "[12]", "result": "> 72", "unit": "mL/min/kg"}, {"measurement": "half-life", "setting": "[13]", "result": 12, "unit": "min"}, {"measurement": "C0", "setting": "[14]", "result": 3750, "unit": "ng/mL"}, {"measurement": "Vd", "setting": "[16]", "result": 1.3, "unit": "L/kg"}, {"measurement": "bioavailability", "setting": "[17]", "result": 33, "unit": "%"}, {"measurement": "Tmax", "setting": "[18]", "result": 5, "unit": "min"}]}
{"smiles": "O=[N+]([O-])c1cn(Cc2cc(O)nc(O)n2)cn1", "values": [{"measurement": "IC50", "setting": "Thymidine phosphorylase [1]", "result": 500, "unit": "µM"}, {"measurement": "IC50", "setting": "Thymidine phosphorylase [2]", "result": 13.8, "unit": "µM"}]}
{"smiles": "Nc1c[n+](Cc2cc(O)nc(O)n2)c[nH]1", "values": [{"measurement": "IC50", "setting": "Thymidine phosphorylase [1]", "result": 143, "unit": "µM"}, {"measurement": "IC50", "setting": "Thymidine phosphorylase [2]", "result": 101, "unit": "µM"}]}
